# An excerpt weighted towards active compounds, which were near 2% of everything screened.
# NR2E3 ag-1 = NR2E3 agonists in two-hybrid cells, primary screen, cell-based, luminescence, CHO-S, Gal4-NCOR/VP16-NR2E3; luciferase; inhibition of corepressor binding, % at 3.98 µM; AID 602229, 2012; 360,000 tested, 0.35% active; Photoreceptor-specific nuclear receptor (Homo sapiens), Q9Y5X4;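 active means inhibition above the mean of all tested compounds plus 3 SD, cut at about 70% in these data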;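 further: 0% = DMSO with NR2E3 transfected cells and 100% = cells lacking NR2E3 construct; higher means lower luciferase signal from less NR2E3 corepressor binding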
# Target sequence (Q9Y5X4 whole entry, looked up, the tested form may be a part): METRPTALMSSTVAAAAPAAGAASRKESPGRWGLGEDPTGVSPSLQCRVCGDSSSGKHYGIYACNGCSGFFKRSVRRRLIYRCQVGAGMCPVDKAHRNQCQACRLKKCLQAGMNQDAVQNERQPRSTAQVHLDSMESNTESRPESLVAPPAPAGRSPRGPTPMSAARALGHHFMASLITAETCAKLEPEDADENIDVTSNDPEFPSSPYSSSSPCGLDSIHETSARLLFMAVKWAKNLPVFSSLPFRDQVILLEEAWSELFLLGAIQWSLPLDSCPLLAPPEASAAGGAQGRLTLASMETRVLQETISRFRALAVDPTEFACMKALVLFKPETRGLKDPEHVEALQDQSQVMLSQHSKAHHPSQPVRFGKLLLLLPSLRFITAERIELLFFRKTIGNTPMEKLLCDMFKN
# Myeloid diff 2 = induction of myeloid progenitor differentiation, primary screen, cell-based, flow cytometry, MLPCN library. ER-HoxA9 myeloid progenitors, lysozyme-GFP differentiation. calls only at 10 µM. 360,000 tested, 1% active. AID 624256, 2012;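 active means normalized GFP-positive differentiation at or above the plate's own cutoff, the solvent-only control mean plus 3 SD; inconclusive means no clear call, values can overlap the other calls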;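 further: cells exposed to compound for four days before flow analysis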
# NR2E3 ag-2 = inhibitors of NR2E3-RetCOR corepressor binding, primary screen, NR2E3 agonist project, biochemical, TR-FRET, GST-NR2E3, biotin-RetCOR; Photoreceptor-specific nuclear receptor (Homo sapiens), Q9Y5X4; 1536-well; inhibition of corepressor binding, % at 4.78 µM; 320,000 tested, 0.12% active; AID 2300, 2010;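 active means percent inhibition above the cutoff of mean plus 3 SD of all tested compounds, set per screening campaign, cut at about 20% in these data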;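 further: 0% = DMSO wells and 100% = biotin wells as full block of FRET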
#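 system = GST-tagged NR2E3 plus biotinylated RetCOR corepressor | input = 1.35 nM GST-NR2E3 | also added = 7 nM biotin-RetCOR | schedule = 5 h incubation at 4 °C | measured by = TR-FRET with europium anti-GST and streptavidin-D2, 340 nm excitation | read-out = percent loss of FRET ratio relative to control wells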
# FXN GAA850 act = FXN promoter activators, primary screen, cell-based, luciferase luminescence, HEK293 lucGAA850; HEK293 lucGAA850 FXN promoter luciferase reporter, 24 h; percent of 10 µM SAHA response; AID 540364, 2011; activation, % at 6 µM; 360,000 tested, 0.56% active;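 active means activation above the average of all compounds screened plus 3 SD, cutoff fixed separately per campaign, cut at about 7.5% in these data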;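 further: 0% = DMSO wells and 100% = 10 µM SAHA wells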
# T cell HTS = modulators of CD8 T cell-vesicle binding, primary screen, mouse 2C CD8+ T cells, flow cytometry; 2C CD8+ T cell-vesicle binding; active compounds read low; response (vesicle binding), % at 7 µM; 330,000 tested, 0.068% active; AID 2052, 2009;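 active means response, share of CD8 T cells binding vesicles, and their 90th percentile fluorescence all below set limits, cut at about 80% in these data, passing the limit was not always enough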;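 further: values below 100% mean blocked vesicle binding to the CD8+ T cells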
#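 Test system: purified 2C TCR transgenic mouse naive CD8+ T cells. Probe or stimulus: QL9-peptide-loaded Drosophila micro-vesicles bearing Ld, ICAM-1 and B7-1. Incubation: binding step 1.5 h, 37 °C, antibody labelling 20 min, ice. Measured by: flow cytometry of vesicle-bound cells.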
# Myeloid diff CP1 = inducers of myeloid progenitor differentiation, confirmation, cell-based, GFP/Mac1 flow cytometry, cherry pick 01 | 2,300 tested, 2% active | calls only | shares compounds with Myeloid diff 2 | ER-HoxA9 myeloid progenitors, GFP/Mac1 double-positive flow;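 active means share of green or green-and-red cells above 9 and 9% in run 1 or 4 and 3% in run 2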
# GFP autofluor = compound fluorescence in myeloid differentiation counter-screen | ER-HoxA9 myeloid progenitors, no estrogen, GFP autofluorescence flow cytometry; vehicle wells 0%, positive control 100% | fluorescence response, % (test concentration not listed) | shares compounds with Myeloid diff 2 | 2,300 tested, 7.4% active;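 active means over 5% cells positive for green fluorescent reporter, or over 2% positive for both it and APC stain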;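 further: range taken on the double positive population between DMSO and positive control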
# Numbers without * were called inactive; i = inactive; ? = inconclusive; · = no result shown; + = active, no number.
SMILES,NR2E3 ag-1,Myeloid diff 2,NR2E3 ag-2,FXN GAA850 act,T cell HTS,Myeloid diff CP1,GFP autofluor
CCOC(=O)c1ccc(CSc2ncn[nH]2)o1,22.4,i,0.9,-0.9,218.8,i,0.0
CC(C)OC(=O)CSc1nnc(Cc2ccccc2)n1C,7.6,+,3.6,1.6,341.2,i,0.0
CC(=O)c1ccc(N2Cc3ccccc3/C2=N\C(=O)Nc2ccc(Cl)cc2)cc1,-25.5,i,-2.1,5.9,417.6,i,0.4
CC1(C(=O)NS(=O)(=O)c2ccccc2OC(F)(F)F)CCN1C(=O)c1ccco1 (configuration not stated),-12.3,i,·,1.8,·,·,·
COc1ccc(C2=Nc3ccccc3N(C(=O)c3ccc(C(F)(F)F)cc3)C2C(=O)Nc2ccc3c(c2)OCCO3)cc1 (configuration not stated),·,i,·,·,·,·,·
Clc1cccc(CNc2ccn3nc(-c4ccc(OCc5ccccc5)cc4)cc3n2)c1,45.8,+,·,0.8,·,i,0.9
N#C/C(=C\c1cc(Cl)ccc1O)C(=O)NC1CCCCC1,-10.5,i,3.2,-1.6,175.9,·,·
Nc1cc(Nc2ccccc2)ccn1,-24.1,+,-1.0,-0.7,138.2,i,2.4
Cc1ccc(N(CC(=O)N2CCCCCC2)S(C)(=O)=O)cc1,-16.5,i,·,-1.2,·,·,·
COC(=O)c1ccc(C[n+]2ccccc2)cc1,-7.9,i,0.2,2.1,452.7,·,·
O=C(CN1C(=O)c2ccccc2S1(=O)=O)Nc1cc(S(=O)(=O)N2CCCCC2)ccc1Cl,-35.2,i,·,0.0,·,·,·
O=C(N/N=C/c1ccccc1)C(=O)N/N=C/c1ccccc1,7.6,i,5.5,-1.4,372.3,·,·
O=C(COC(=O)Cc1ccsc1)Nc1cccc(F)c1,6.6,i,4.1,0.1,359.1,·,·
Cn1nnnc1Sc1ccc([N+](=O)[O-])cc1Cl,-9.7,i,1.5,-0.1,226.1,i,0.5
CCCOc1ccc(N2C(=O)CC(S/C(N)=N/N=C(\C)c3cccs3)C2=O)cc1 (configuration not stated),-7.1,i,-1.5,0.9,376.7,i,0.0
CC1Nc2ncnc(N3CCc4ccccc4C3)c2N(Cc2ccc(Cl)cc2)C1=O (configuration not stated),-2.9,i,-1.6,0.0,·,·,·
CCCOc1ccc(C(=O)NC(=S)N2CCN(c3cc4c(cc3F)c(=O)c(C(=O)O)cn4CC)CC2)cc1,-6.9,+,1.0,-0.6,159.7,i,3.4
C=CCNC(=O)c1ccccc1NC(=O)c1ccccc1,3.5,i,3.1,-1.6,0.0,i,0.9
O=C(CNC(=O)OCc1ccccc1)NCC(=O)Oc1ccc([N+](=O)[O-])cc1,-6.4,i,·,1.3,·,·,·
COc1ccccc1NC(=O)CSc1nc(N)c(C#N)cc1C#N,-13.7,i,-1.3,3.3,300.3,·,·
CCn1c(-c2sc(-c3ccccc3)nc2C)n[nH]c1=S,1.0,+,-3.8,3.3,68.4,i,0.0
CC(=O)Nc1ccc(NC(=O)CCS(=O)(=O)c2ccc3c(c2)oc(=O)n3C)cc1,-27.7,i,1.0,-0.6,157.4,·,·
COc1cc(/C=N\Nc2ccc([N+](=O)[O-])cc2)ccc1OCC(=O)Nc1ccc(C)c(C)c1,0.2,i,·,-0.1,·,i,0.3
COc1ccc(CNCc2cc(Cl)ccc2O)cc1,-14.1,i,3.6,-1.9,422.1,i,0.0
CCOC(=O)[C@]12CCC=C1N(Cc1ccccc1)C(=O)[C@H](CC(=O)NCCC(C)C)C2,-5.2,i,·,·,·,·,·
CCOC(=O)c1cc2c(c(-c3ccccc3)n1)[C@@H](CCO)N(S(=O)(=O)C(C)(C)C)C2,-0.5,i,·,4.3,·,i,0.6
COc1ccc(CC(NC(C)=O)C(=O)NC2CCN(C(=O)c3cnccn3)CC2)cc1 (configuration not stated),-12.5,i,-1.1,-0.1,265.7,i,0.3
CCN(CC)CCOC(=O)c1ccc(N/C=C(/C#N)c2nc(-c3ccc(OC)cc3)cs2)cc1,2.9,i,-2.1,2.7,364.3,i,0.8
